In ChEMBL document CHEMBL1949650, “Design, synthesis, computational and biological evaluation of some new hydrazino derivatives of DHA and pyranopyrazoles” (2012):
Calls of active or inactive are those of the source. No cut-off for these calls is given here.

What was measured:
Mus musculus [1] = test: Analgesic activity in Swiss albino mouse assessed as inhibition of acetic acid-induced writhing at 50 mg/kg, po administered 30 mins prior acetic acid-induction measured after 1 to 2 hrs by tail immersion method; format: functional, organism-based; design: dose 50 mg/kg
Mus musculus [2] = test: Analgesic activity in Swiss albino mouse assessed as inhibition of acetic acid-induced writhing at 50 mg/kg, po administered 30 mins prior acetic acid-induction measured after 1 hr by tail immersion method; format: functional, organism-based; design: dose 50 mg/kg
Rattus norvegicus [3] = test: Antiinflammatory activity in rat assessed as inhibition of carrageenan-induced paw oedema at 50 mg/kg after 2 hrs by plethysmography relative to control; format: functional
Outline: (§1)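 0.1 ml of 1% carrageenan was injected subplantar into the right hind paw. Paw volume was measured plethysmographically immediately and at 1, 2, 3 and 4 h; oedema is the volume difference. Test compounds were dosed at 50 mg/kg b.w., with diclofenac sodium 50 mg/kg as reference. Percent inhibition was calculated against the saline control group. N = 5, mean ± SEM, ANOVA.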

Rattus norvegicus [4] = test: Antiinflammatory activity in rat assessed as inhibition of carrageenan-induced paw oedema at 50 mg/kg after 1 hr by plethysmography relative to control; format: functional; outline: as §1
Mus musculus [5] = test: Analgesic activity in Swiss albino mouse assessed as protection against acetic acid-induced wriths at 50 mg/kg, po administered 30 mins prior acetic acid challenge measured for 10 mins; format: functional
Outline: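 Adult Swiss albino mice (20-25 g) were used, with N = 5 per group. Wriths were counted for 10 min, starting 5 min after acetic acid injection, on day 1 as each mouse's control. Next day, 50 mg/kg was given orally 30 min before acetic acid. Diclofenac sodium was the standard. Protection = […] × 100 from group means. Analysis: mean ± SEM, one-way ANOVA, Tukey-Kramer.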

Rattus norvegicus [6] = test: Antiinflammatory activity in rat assessed as inhibition of carrageenan-induced paw oedema at 50 mg/kg after 4 hrs by plethysmography relative to controlchallenge by plethysmography; format: functional; outline: as §1
Rattus norvegicus [7] = test: Antiinflammatory activity in rat assessed as inhibition of carrageenan-induced paw oedema at 50 mg/kg after 3 hrs by plethysmography relative to control; format: functional; outline: as §1
Mus musculus [8] = test: Analgesic activity in Swiss albino mouse assessed as inhibition of acetic acid-induced writhing at 50 mg/kg, po administered 30 mins prior acetic acid-induction measured after 2 hrs by tail immersion method; format: functional, organism-based; design: dose 50 mg/kg

## Cc1cc2nn(-c3ccccc3)c(C)c2c(=O)o1
Mus musculus [1]
  Activity: Active
Mus musculus [2]
  Activity: Active
Rattus norvegicus [3]
  inhibition in vivo at 50 mg/kg: 55%
Rattus norvegicus [4]
  inhibition in vivo at 50 mg/kg: 57%
Mus musculus [5]
  inhibition in vivo at 50 mg/kg: 50.2%
Rattus norvegicus [6]
  inhibition in vivo at 50 mg/kg: 43.1%
Rattus norvegicus [7]
  inhibition in vivo at 50 mg/kg: 52.5%

## COc1ccc(NNc2cc(C)oc(=O)c2C(C)=O)cc1
Rattus norvegicus [3]
  inhibition in vivo at 50 mg/kg: 49.4%
Rattus norvegicus [4]
  inhibition in vivo at 50 mg/kg: 50%
Mus musculus [5]
  inhibition in vivo at 50 mg/kg: 59.2%
Rattus norvegicus [6]
  inhibition in vivo at 50 mg/kg: 24.5%
Rattus norvegicus [7]
  inhibition in vivo at 50 mg/kg: 44.4%

## CC(=O)c1c(NNc2ccc(C)cc2)cc(C)oc1=O
Mus musculus [2]
  Activity: Active
Rattus norvegicus [3]
  inhibition in vivo at 50 mg/kg: 53.4%
Rattus norvegicus [4]
  inhibition in vivo at 50 mg/kg: 60.1%
Mus musculus [5]
  inhibition in vivo at 50 mg/kg: 70.2%
Rattus norvegicus [6]
  inhibition in vivo at 50 mg/kg: 50%
Rattus norvegicus [7]
  inhibition in vivo at 50 mg/kg: 59.6%

## Cc1cc2nn(-c3ccc(Br)cc3)c(C)c2c(=O)o1
Mus musculus [1]
  Activity: Active
Rattus norvegicus [3]
  inhibition in vivo at 50 mg/kg: 50.6%
Rattus norvegicus [4]
  inhibition in vivo at 50 mg/kg: 59.5%
Mus musculus [5]
  inhibition in vivo at 50 mg/kg: 44.9%
Rattus norvegicus [6]
  inhibition in vivo at 50 mg/kg: 38.2%
Rattus norvegicus [7]
  inhibition in vivo at 50 mg/kg: 49.5%

## CC(=O)c1c(NNc2nc(C)cc(C)n2)cc(C)oc1=O
Mus musculus [2]
  Activity: Active
Rattus norvegicus [3]
  inhibition in vivo at 50 mg/kg: 61.8%
Rattus norvegicus [4]
  inhibition in vivo at 50 mg/kg: 59.5%
Mus musculus [5]
  inhibition in vivo at 50 mg/kg: 64.9%
Rattus norvegicus [6]
  inhibition in vivo at 50 mg/kg: 42.2%
Rattus norvegicus [7]
  inhibition in vivo at 50 mg/kg: 55.6%

## CC(=O)c1c(NNc2ccc(Cl)cc2)cc(C)oc1=O
Rattus norvegicus [3]
  inhibition in vivo at 50 mg/kg: 57.3%
Rattus norvegicus [4]
  inhibition in vivo at 50 mg/kg: 54.4%
Mus musculus [5]
  inhibition in vivo at 50 mg/kg: 75.1%
Rattus norvegicus [6]
  inhibition in vivo at 50 mg/kg: 28.4%
Rattus norvegicus [7]
  inhibition in vivo at 50 mg/kg: 58.6%

## Cc1ccc(-n2nc3cc(C)oc(=O)c3c2C)cc1
Mus musculus [8]
  Activity: Active
Rattus norvegicus [3]
  inhibition in vivo at 50 mg/kg: 58.4%
Rattus norvegicus [4]
  inhibition in vivo at 50 mg/kg: 63.3%
Mus musculus [5]
  inhibition in vivo at 50 mg/kg: 69.4%
Rattus norvegicus [6]
  inhibition in vivo at 50 mg/kg: 41.7%
Rattus norvegicus [7]
  inhibition in vivo at 50 mg/kg: 54%

## CC(=O)c1c(NNc2ccccc2)cc(C)oc1=O
Mus musculus [2]
  Activity: Active
Rattus norvegicus [3]
  inhibition in vivo at 50 mg/kg: 57.3%
Rattus norvegicus [4]
  inhibition in vivo at 50 mg/kg: 59.5%
Mus musculus [5]
  inhibition in vivo at 50 mg/kg: 49.8%
Rattus norvegicus [6]
  inhibition in vivo at 50 mg/kg: 52%
Rattus norvegicus [7]
  inhibition in vivo at 50 mg/kg: 55.6%

## CC(=O)c1c(NNc2ccc([N+](=O)[O-])cc2)cc(C)oc1=O
Rattus norvegicus [3]
  inhibition in vivo at 50 mg/kg: 55%
Rattus norvegicus [4]
  inhibition in vivo at 50 mg/kg: 53.2%
Mus musculus [5]
  inhibition in vivo at 50 mg/kg: 47.3%
Rattus norvegicus [6]
  inhibition in vivo at 50 mg/kg: 44.1%
Rattus norvegicus [7]
  inhibition in vivo at 50 mg/kg: 45.5%

## O=C(O)Cc1ccccc1Nc1c(Cl)cccc1Cl [DICLOFENAC SODIUM]
Rattus norvegicus [3]
  inhibition in vivo at 50 mg/kg: 67.4%
Rattus norvegicus [4]
  inhibition in vivo at 50 mg/kg: 70.9%
Mus musculus [5]
  inhibition in vivo at 50 mg/kg: 77.5%
Rattus norvegicus [6]
  inhibition in vivo at 50 mg/kg: 66.7%
Rattus norvegicus [7]
  inhibition in vivo at 50 mg/kg: 69.7%

## CC(=O)c1c(NNc2ccc(Br)cc2)cc(C)oc1=O
Rattus norvegicus [3]
  inhibition in vivo at 50 mg/kg: 47.2%
Rattus norvegicus [4]
  inhibition in vivo at 50 mg/kg: 46.8%
Mus musculus [5]
  inhibition in vivo at 50 mg/kg: 53.1%
Rattus norvegicus [6]
  inhibition in vivo at 50 mg/kg: 18.6%
Rattus norvegicus [7]
  inhibition in vivo at 50 mg/kg: 40.4%

## CC(=O)c1c(NNc2cc(C)c3ccccc3n2)cc(C)oc1=O
Mus musculus [1]
  Activity: Active
Mus musculus [8]
  Activity: Active
Mus musculus [2]
  Activity: Active
Rattus norvegicus [3]
  inhibition in vivo at 50 mg/kg: 55%
Rattus norvegicus [4]
  inhibition in vivo at 50 mg/kg: 51.9%
Mus musculus [5]
  inhibition in vivo at 50 mg/kg: 75%
Rattus norvegicus [6]
  inhibition in vivo at 50 mg/kg: 51%
Rattus norvegicus [7]
  inhibition in vivo at 50 mg/kg: 55.6%

## CC(=O)c1c(NNc2nc3ccccc3s2)cc(C)oc1=O
Mus musculus [1]
  Activity: Active
Mus musculus [2]
  Activity: Active
Rattus norvegicus [3]
  inhibition in vivo at 50 mg/kg: 58.4%
Rattus norvegicus [4]
  inhibition in vivo at 50 mg/kg: 64.6%
Mus musculus [5]
  inhibition in vivo at 50 mg/kg: 65.3%
Rattus norvegicus [6]
  inhibition in vivo at 50 mg/kg: 49%
Rattus norvegicus [7]
  inhibition in vivo at 50 mg/kg: 54.5%

## CC(=O)c1c(NNc2nc(-c3ccccc3)cs2)cc(C)oc1=O
Mus musculus [8]
  Activity: Active
Rattus norvegicus [3]
  inhibition in vivo at 50 mg/kg: 48.3%
Rattus norvegicus [4]
  inhibition in vivo at 50 mg/kg: 51.9%
Mus musculus [5]
  inhibition in vivo at 50 mg/kg: 51.4%
Rattus norvegicus [6]
  inhibition in vivo at 50 mg/kg: 23.5%
Rattus norvegicus [7]
  inhibition in vivo at 50 mg/kg: 45.5%

## COc1ccc(-n2nc3cc(C)oc(=O)c3c2C)cc1
Rattus norvegicus [3]
  inhibition in vivo at 50 mg/kg: 53.9%
Rattus norvegicus [4]
  inhibition in vivo at 50 mg/kg: 64.6%
Mus musculus [5]
  inhibition in vivo at 50 mg/kg: 75.9%
Rattus norvegicus [6]
  inhibition in vivo at 50 mg/kg: 42.2%
Rattus norvegicus [7]
  inhibition in vivo at 50 mg/kg: 57.6%

## Cc1cc2nn(-c3nc(-c4ccccc4)cs3)c(C)c2c(=O)o1
Mus musculus [1]
  Activity: Active
Rattus norvegicus [3]
  inhibition in vivo at 50 mg/kg: 59.5%
Rattus norvegicus [4]
  inhibition in vivo at 50 mg/kg: 67.1%
Mus musculus [5]
  inhibition in vivo at 50 mg/kg: 70.2%
Rattus norvegicus [6]
  inhibition in vivo at 50 mg/kg: 52.9%
Rattus norvegicus [7]
  inhibition in vivo at 50 mg/kg: 62.6%

## Cc1cc2nn(-c3ccc(Cl)cc3)c(C)c2c(=O)o1
Rattus norvegicus [3]
  inhibition in vivo at 50 mg/kg: 59.5%
Rattus norvegicus [4]
  inhibition in vivo at 50 mg/kg: 58.2%
Mus musculus [5]
  inhibition in vivo at 50 mg/kg: 65.3%
Rattus norvegicus [6]
  inhibition in vivo at 50 mg/kg: 38.2%
Rattus norvegicus [7]
  inhibition in vivo at 50 mg/kg: 56.6%
